The nature of assay [1]: Inhibition of Staphylococcus aureus MurG after 30 mins. An outline of the steps:
(§1)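 MurG reaction in 12.5 μl: 200 mM Tris-HCl pH 7.5, 10 mM MgCl₂, 16 μM UDP-[¹⁴C]GlcNAc, 16 μM lipid I analog, 30% (v/v) DMSO (final) plus MurG. Run 30 min at 37 °C, stopped by 3 min boiling, lyophilized, redissolved in 2-propanol/NH₄OH/water (6:3:1). Lipid II resolved by silica TLC in the same solvent and counted by radioactivity scanning. Residual activity versus no-inhibitor control; IC50 from 7 concentrations.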

In assay [2] the target is T1, Phospho-N-acetylmuramoyl-pentapeptide-transferase (Staphylococcus aureus, UniProt P0C1R8).
T1 sequence (P0C1R8 whole entry): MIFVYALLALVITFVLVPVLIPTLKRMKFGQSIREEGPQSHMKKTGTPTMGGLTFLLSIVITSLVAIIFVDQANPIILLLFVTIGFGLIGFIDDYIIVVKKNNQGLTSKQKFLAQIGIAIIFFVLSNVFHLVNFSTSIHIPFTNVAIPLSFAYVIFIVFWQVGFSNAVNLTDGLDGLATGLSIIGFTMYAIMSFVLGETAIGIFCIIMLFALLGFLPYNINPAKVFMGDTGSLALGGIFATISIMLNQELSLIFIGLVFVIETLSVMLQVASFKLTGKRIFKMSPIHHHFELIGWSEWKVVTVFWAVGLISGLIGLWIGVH
Kind of assay: Inhibition of Staphylococcus aureus MraY after 30 mins. The method, boiled down:
(§2)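 Started with enzyme, 30 min at 37 °C with shaking, stopped at 100 °C for 1 min. Lipid I separated from substrate by silica TLC (2-propanol/NH₄OH/water 6:3:1), spots quantified by radioactivity scanning. Residual activity relative to no-inhibitor control; IC50 from 7 inhibitor concentrations.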

Assay [3] deals with Staphylococcus aureus. In words: Inhibition of Staphylococcus aureus MurG assessed as residual activity of enzyme at 2 mM after 30 mins. An outline of the steps:
as §1

Assay [4] concerns the target T2, Phospho-N-acetylmuramoyl-pentapeptide-transferase (Staphylococcus aureus) (UniProt P0C1R8).
T2 sequence (whole entry): T1 sequence (P0C1R8 whole entry)
Kind of assay: Inhibition of Staphylococcus aureus MraY assessed as residual activity of enzyme at 1 mM after 30 mins. The method, boiled down:
as §2

For assay [5], the target named is T2, Phospho-N-acetylmuramoyl-pentapeptide-transferase (Staphylococcus aureus). Kind of assay: Inhibition of Staphylococcus aureus MraY assessed as residual activity of enzyme at 2 mM after 30 mins. The note with it: 1 mM, in the assay text read “at 1 mM” for “at 2 mM”. An outline of the steps:
as §2

Assay [6] relates to Staphylococcus aureus. In words: Inhibition of Staphylococcus aureus MurG assessed as residual activity of enzyme at 1 mM after 30 mins. An outline of the steps:
as §1

Each structure is given as a SMILES string.

15 molecules from ChEMBL document CHEMBL1770048, “Synthesis and biological evaluation of a diazepanone-based library of liposidomycins analogs as MraY inhibitors” (Eur J Med Chem, 2011) can be followed below.

In general, IC50 refers to the concentration that inhibits the measured activity by half. High values mean weaker potency in that assay, low ones greater potency in that assay.

For `CCCCCCCCCCCCCCCC(=O)O[C@H]1CN(CCCCCn2ccc(=O)[nH]c2=O)[C@@H](CO[C@@H]2O[C@H](CN)[C@H]3OC(CC)(CC)O[C@@H]23)C(=O)N[C@@H]1CO[Si](c1ccccc1)(c1ccccc1)C(C)(C)C`, the IC50 in assay [1] was 110 µM; in assay [2] it was 620 µM.

With `CCCCCCCCCCCCCCCC(=O)O[C@H]1CN(CCCCCn2ccc(=O)[nH]c2=O)[C@@H](CO[C@@H]2O[C@H](CN)[C@H]3OC(CC)(CC)O[C@@H]23)C(=O)N[C@@H]1CO[C@@H]1O[C@H](CN)[C@H]2OC(CC)(CC)O[C@@H]12`, the IC50 in assay [1] is 100 µM; in assay [2] it was 310 µM.

For the molecule `CCCCCCCCCCCCCCCC(=O)O[C@H]1CN(CCCCCn2ccc(=O)[nH]c2=O)[C@@H](CO[C@@H]2O[C@H](CN)[C@@H](O)[C@H]2O)C(=O)N[C@@H]1CO[C@@H]1O[C@H](CN)[C@@H](O)[C@H]1O`, the IC50 stood at 130 µM in assay [1] and 2800 µM in assay [2].

On to `CCCCCCCCCCCCCCCC(=O)O[C@H]1CN(CCCCCn2ccc(=O)[nH]c2=O)[C@@H](CO[C@@H]2O[C@H](CN=[N+]=[N-])[C@H]3OC(CC)(CC)O[C@@H]23)C(=O)N[C@@H]1CO[Si](c1ccccc1)(c1ccccc1)C(C)(C)C`, for which, in assay [2], the IC50 was determined as 190 µM. The Activity in assay [3] amounted to 100%.

As to `CCCCCCCCCCCCCCCC(=O)O[C@H]1CN(CCCCCn2ccc(=O)[nH]c2=O)[C@@H](CO)C(=O)N[C@@H]1CO`, the IC50 in assay [2] amounted to 270 µM. Further, in assay [3], the Activity is 100%.

Turning to `CCCCCCCCCCCCCCCC(=O)O[C@H]1CN(C)[C@@H](CO[C@@H]2O[C@H](CN)[C@@H](O)[C@H]2O)C(=O)N[C@@H]1CO`, the values for the Activity in assay [4] and in assay [3] were 75% and 100%, respectively.

With `CCCCCCCCCCCCCCCC(=O)O[C@H]1CN(CCCCCn2ccc(=O)[nH]c2=O)[C@@H](CO[C@@H]2O[C@H](CN)[C@@H](O)[C@H]2O)C(=O)N[C@@H]1CO`, the IC50 in assay [1] amounted to 530 µM; in assay [2], 220 µM.

In turn, `CCCCCCCCCCCCCCCC(=O)O[C@H]1CN(CCCCCn2ccc(=O)[nH]c2=O)[C@@H](CO)C(=O)N[C@@H]1CO[Si](c1ccccc1)(c1ccccc1)C(C)(C)C` displayed an IC50 in assay [2] of 380 µM. The Activity in assay [3] is 66%.

`CCCCCCCCCCCCCCCC(=O)O[C@H]1CN(C)[C@@H](CO[C@@H]2O[C@H](CN)[C@H]3OC(CC)(CC)O[C@@H]23)C(=O)N[C@@H]1CO[Si](c1ccccc1)(c1ccccc1)C(C)(C)C` came in with an IC50 in assay [2] of 1000 µM.

Turning to `CCCCCCCCCCCCCCCC(=O)O[C@H]1CN(C)[C@@H](CO)C(=O)N[C@@H]1CO`, the IC50 in assay [2] came out at 1740 µM.

Turning to `CCCCCCCCCCCCCCCC(=O)O[C@H]1CN(CCCCCn2ccc(=O)[nH]c2=O)[C@@H](CO[C@@H]2O[C@H](CN)[C@@H](O)[C@H]2O)C(=O)N[C@@H]1CO[Si](c1ccccc1)(c1ccccc1)C(C)(C)C`, the IC50 turned out to be 185 µM in assay [1] and 120 µM in assay [2].

`CCCCCCCCCCCCCCCC(=O)O[C@H]1CN(CCCCCn2ccc(=O)[nH]c2=O)[C@@H](CO[C@@H]2O[C@H](CN=[N+]=[N-])[C@H]3OC(CC)(CC)O[C@@H]23)C(=O)N[C@@H]1CO[C@@H]1O[C@H](CN=[N+]=[N-])[C@H]2OC(CC)(CC)O[C@@H]12` displayed an IC50 in assay [2] of 420 µM. Further, the Activity in assay [3] is 87%.

Molecule `CCCCCCCCCCCCCCCC(=O)O[C@H]1CN(CCCCCn2ccc(=O)[nH]c2=O)[C@@H](COCc2ccccc2)C(=O)N[C@@H]1CO[Si](c1ccccc1)(c1ccccc1)C(C)(C)C` came in with an IC50 in assay [2] of 1400 µM. For the same molecule, the Activity in assay [3] came to 100%.

As for `CCCCCCCCCCCCCCCC(=O)O[C@H]1CN(C)[C@@H](CO[C@@H]2O[C@H](CN)[C@@H](O)[C@H]2O)C(=O)N[C@@H]1CO[Si](c1ccccc1)(c1ccccc1)C(C)(C)C`, inhibition in assay [1] was half-maximal at 150 µM (IC50). Further, the Activity in assay [5] was 66%.

As to `CC(C)(C)[Si](OC[C@H]1NC(=O)[C@H](COCc2ccccc2)N(CCCCCn2ccc(=O)[nH]c2=O)C[C@@H]1O)(c1ccccc1)c1ccccc1`, the Activity in assay [6] is 100%. In assay [2], 1600 µM corresponded to half-maximal inhibition (IC50).
